Data on 37 compounds can be found in ChEMBL document CHEMBL5038638, “Structure-Activity Relationship Study of Subtype-Selective Positive Modulators of KCa2 Channels” (J Med Chem, 2022).

What all share (type): cell-based
Test [1] has as its target Small conductance calcium-activated potassium channel protein 2 (Rattus norvegicus, UniProt P70604). As to the kind of experiment: Potentiation of rat KCa2.2a expressed in HEK293 cells at -90 mV holding potential measured at 1 to 2 days by patch clamp electrophysiology. Put shortly: (§1)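 Inside-out patches from HEK293 cells transfected (calcium-phosphate) with channel cDNA plus CaM and GFP (7:4:2). Bath (mM): 140 KCl, 10 Hepes pH 7.2, 1 EGTA, 0.1 dibromo-BAPTA, 1 HEDTA, with Ca2+ added to set free Ca2+, verified against a fluorescence standard curve. Currents taken at –90 mV and normalized to the maximal-compound response. EC50 and Hill coefficient came from a concentration–response fit. Efficacy was the maximal-compound current relative to the current at 10 µM Ca2+.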

The target in test [2] is Small conductance calcium-activated potassium channel protein 2 (Rattus norvegicus) (UniProt P70604). As to the kind of experiment: Potentiation of rat KCa2.2a expressed in HEK293 cells at 0.01 to 100 uM with -90 mV holding potential measured at 1 to 2 days by patch clamp electrophysiology relative to calcium. Particulars: filed as positive allosteric modulator, dose 0.01-100 µM, time 1-2 day. Put shortly:
as §1

In test [3] the target is Calcium-activated potassium channel subunit alpha-1 (Homo sapiens) (UniProt Q12791). As to the kind of experiment: Potentiation of human KCa1.1 expressed in HEK293 cells at 100 uM with -90 mV holding potential measured at 1 to 2 days by patch clamp electrophysiology. Particulars: time 1-2 day. (In patch-clamp work, channel activity is measured electrically.)
Calcium-activated potassium channel subunit alpha-1 (Homo sapiens), sequence (Q12791 whole entry): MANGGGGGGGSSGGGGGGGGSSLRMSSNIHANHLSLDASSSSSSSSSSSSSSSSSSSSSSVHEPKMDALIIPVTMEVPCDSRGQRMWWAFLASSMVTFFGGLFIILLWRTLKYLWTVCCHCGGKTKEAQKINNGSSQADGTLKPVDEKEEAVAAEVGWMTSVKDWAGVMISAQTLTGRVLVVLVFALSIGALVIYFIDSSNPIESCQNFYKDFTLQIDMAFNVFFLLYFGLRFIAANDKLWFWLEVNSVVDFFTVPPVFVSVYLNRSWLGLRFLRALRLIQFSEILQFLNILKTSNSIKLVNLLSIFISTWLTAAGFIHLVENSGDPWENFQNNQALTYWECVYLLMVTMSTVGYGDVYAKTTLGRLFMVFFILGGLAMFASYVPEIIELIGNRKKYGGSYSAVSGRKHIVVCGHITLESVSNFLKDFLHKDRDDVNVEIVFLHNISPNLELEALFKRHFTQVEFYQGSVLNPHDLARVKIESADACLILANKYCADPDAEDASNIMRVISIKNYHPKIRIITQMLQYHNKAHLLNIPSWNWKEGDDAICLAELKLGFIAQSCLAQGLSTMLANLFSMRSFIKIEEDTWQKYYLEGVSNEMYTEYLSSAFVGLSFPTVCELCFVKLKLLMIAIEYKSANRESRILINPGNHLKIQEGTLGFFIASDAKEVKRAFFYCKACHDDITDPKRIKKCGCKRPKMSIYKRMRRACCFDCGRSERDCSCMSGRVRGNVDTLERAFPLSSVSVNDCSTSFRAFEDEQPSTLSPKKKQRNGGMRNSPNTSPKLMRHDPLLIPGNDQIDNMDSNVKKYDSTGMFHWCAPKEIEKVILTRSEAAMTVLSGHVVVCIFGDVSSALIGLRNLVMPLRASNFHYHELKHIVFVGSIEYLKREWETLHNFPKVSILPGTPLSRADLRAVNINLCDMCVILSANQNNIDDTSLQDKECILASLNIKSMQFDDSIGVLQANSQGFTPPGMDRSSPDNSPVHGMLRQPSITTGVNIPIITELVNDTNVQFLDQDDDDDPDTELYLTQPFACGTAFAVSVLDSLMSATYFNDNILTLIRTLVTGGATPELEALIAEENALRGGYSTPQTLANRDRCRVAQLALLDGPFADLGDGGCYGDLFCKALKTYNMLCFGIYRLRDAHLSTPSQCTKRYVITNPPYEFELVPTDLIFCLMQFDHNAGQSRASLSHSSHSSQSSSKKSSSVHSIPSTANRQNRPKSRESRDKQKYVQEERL
Test [4] concerns the target Small conductance calcium-activated potassium channel protein 1 (Homo sapiens) (UniProt Q92952). As to the kind of experiment: Potentiation of human KCa2.1 expressed in HEK293 cells at 0.01 to 100 uM with -90 mV holding potential measured at 1 to 2 days by patch clamp electrophysiology relative to calcium. The conditions noted are these: dose 0.01-100 µM, time 1-2 day. Put shortly:
as §1

Test [5] deals with Intermediate conductance calcium-activated potassium channel protein 4 (Homo sapiens) (UniProt O15554). As to the kind of experiment: Potentiation of human KCa3.1 expressed in HEK293 cells at 0.01 to 100 uM with -90 mV holding potential measured at 1 to 2 days by patch clamp electrophysiology relative to calcium. Particulars: dose 0.01-100 µM, time 1-2 day. Put shortly:
as §1

The next test concerns N1E-115. As to the kind of experiment: Inhibition of mouse Nav1.2 expressed in mouse N1E-115 cells at 100 uM with -90 mV holding potential measured by patch clamp electrophysiology.
The target of test [6] is T1, Small conductance calcium-activated potassium channel protein 3 (Homo sapiens, UniProt Q9UGI6). As to the kind of experiment: Potentiation of human KCa2.3 expressed in HEK293 cells at -90 mV holding potential measured at 1 to 2 days by patch clamp electrophysiology. The gist of the method: as §1
T1 sequence (Q9UGI6 whole entry): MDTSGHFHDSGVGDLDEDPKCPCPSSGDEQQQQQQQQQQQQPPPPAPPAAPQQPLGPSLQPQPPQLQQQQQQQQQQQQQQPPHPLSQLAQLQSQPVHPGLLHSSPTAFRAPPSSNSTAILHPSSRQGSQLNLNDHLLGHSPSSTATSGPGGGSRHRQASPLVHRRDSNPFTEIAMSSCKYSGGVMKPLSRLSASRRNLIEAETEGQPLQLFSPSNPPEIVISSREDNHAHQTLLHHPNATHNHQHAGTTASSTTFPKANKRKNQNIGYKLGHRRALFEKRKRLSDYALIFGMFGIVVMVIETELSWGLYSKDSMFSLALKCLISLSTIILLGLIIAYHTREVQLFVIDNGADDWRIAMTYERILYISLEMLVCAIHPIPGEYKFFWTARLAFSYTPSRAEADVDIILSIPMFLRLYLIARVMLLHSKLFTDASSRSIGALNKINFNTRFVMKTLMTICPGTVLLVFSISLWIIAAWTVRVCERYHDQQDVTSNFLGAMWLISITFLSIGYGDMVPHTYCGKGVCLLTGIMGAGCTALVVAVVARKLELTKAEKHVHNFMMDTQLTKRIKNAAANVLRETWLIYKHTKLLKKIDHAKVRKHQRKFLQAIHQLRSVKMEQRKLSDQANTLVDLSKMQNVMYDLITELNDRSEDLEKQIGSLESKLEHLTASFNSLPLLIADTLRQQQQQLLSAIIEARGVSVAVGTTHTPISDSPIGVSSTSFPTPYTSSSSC
Test [7] concerns the target T1, Small conductance calcium-activated potassium channel protein 3. As to the kind of experiment: Potentiation of human KCa2.3 expressed in HEK293 cells at -90 mV holding potential measured at 1 to 2 days by patch clamp electrophysiology relative to calcium. Put shortly: as §1

Active and inactive are the calls of the source. No cut-off for these calls is given here.

Small conductance calcium-activated potassium channel protein 2, sequence (P70604 whole entry): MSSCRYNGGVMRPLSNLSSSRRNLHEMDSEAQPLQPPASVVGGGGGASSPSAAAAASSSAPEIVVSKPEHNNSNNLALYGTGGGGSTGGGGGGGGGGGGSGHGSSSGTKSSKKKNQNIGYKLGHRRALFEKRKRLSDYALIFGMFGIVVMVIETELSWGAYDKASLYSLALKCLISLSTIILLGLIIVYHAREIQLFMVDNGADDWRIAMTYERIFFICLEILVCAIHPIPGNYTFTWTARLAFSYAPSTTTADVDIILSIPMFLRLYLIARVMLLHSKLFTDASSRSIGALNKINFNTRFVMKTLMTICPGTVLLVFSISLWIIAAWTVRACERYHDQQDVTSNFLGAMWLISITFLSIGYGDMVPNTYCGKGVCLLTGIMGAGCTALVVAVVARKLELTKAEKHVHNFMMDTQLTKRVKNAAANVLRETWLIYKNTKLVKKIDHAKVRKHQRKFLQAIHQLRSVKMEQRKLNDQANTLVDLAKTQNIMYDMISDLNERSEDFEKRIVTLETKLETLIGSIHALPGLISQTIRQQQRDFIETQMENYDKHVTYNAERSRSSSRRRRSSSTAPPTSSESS
Small conductance calcium-activated potassium channel protein 2 (Rattus norvegicus), sequence (P70604 whole entry): as above
Intermediate conductance calcium-activated potassium channel protein 4 (Homo sapiens), sequence (O15554 whole entry): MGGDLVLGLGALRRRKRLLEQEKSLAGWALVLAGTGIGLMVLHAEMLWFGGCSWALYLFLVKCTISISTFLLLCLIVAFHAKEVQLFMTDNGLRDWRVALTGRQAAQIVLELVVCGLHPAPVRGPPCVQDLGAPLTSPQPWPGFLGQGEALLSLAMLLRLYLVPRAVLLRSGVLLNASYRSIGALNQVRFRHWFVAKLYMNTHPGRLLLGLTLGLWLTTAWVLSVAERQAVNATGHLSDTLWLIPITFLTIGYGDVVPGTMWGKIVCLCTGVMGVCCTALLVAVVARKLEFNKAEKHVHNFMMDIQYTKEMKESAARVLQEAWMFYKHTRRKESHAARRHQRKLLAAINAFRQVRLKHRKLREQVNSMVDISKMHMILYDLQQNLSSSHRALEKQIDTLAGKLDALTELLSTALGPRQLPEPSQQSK
Small conductance calcium-activated potassium channel protein 1 (Homo sapiens), sequence (Q92952 whole entry): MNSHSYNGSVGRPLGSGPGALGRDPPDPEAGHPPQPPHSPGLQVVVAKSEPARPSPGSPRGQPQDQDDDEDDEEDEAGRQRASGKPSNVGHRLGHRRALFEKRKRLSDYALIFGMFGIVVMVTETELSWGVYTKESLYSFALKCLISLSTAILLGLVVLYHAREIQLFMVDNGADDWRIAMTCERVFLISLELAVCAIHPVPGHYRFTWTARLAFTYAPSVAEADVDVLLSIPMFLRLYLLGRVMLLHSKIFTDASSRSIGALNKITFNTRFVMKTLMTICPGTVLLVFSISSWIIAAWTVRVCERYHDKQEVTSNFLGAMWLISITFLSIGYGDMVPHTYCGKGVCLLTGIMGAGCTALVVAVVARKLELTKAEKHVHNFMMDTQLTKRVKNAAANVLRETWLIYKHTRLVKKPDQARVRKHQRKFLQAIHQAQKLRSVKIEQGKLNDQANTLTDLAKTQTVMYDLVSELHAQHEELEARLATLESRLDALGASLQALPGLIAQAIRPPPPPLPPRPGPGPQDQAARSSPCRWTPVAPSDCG

A word on the EC50: it is the concentration that produces a half-maximal response. As for `Cc1cc(N[C@H]2CC[C@@H](CO)CC2)nc(-n2nc(C)cc2C)n1`, the EC50 in test [1] is greater than 100 µM.

Take `Cc1cc(Nc2ccc(C(F)(F)F)cc2)nc(-n2nc(C)cc2C)n1`: the EC50 in test [1] was 3.45 µM.

Regarding `Cc1cc(Nc2ccc(F)c(Cl)c2)nc(-c2coc(C)n2)n1`, the 50% effective concentration (EC50) in test [1] is 3.59 µM.

Consider `Cc1cc(Nc2cccc(F)c2F)nc(-n2nc(C)cc2C)n1`, for which, in test [1], the EC50 turned out to be 5.03 µM.

For `Cc1cc(N[C@@H](Cc2ccc(O)cc2)C(=O)O)nc(-n2nc(C)cc2C)n1`, the EC50 in test [1] is greater than 100 µM.

As for `Cc1cc(C)n(-c2cc(Nc3ccc(F)c(Cl)c3)nc(N)n2)n1`, the EC50 in test [1] is greater than 100 µM.

Take `Cc1cc(Nc2cc(Cl)ccc2F)nc(-c2coc(C)n2)n1`: the half-maximal effective concentration (EC50) in test [1] stood at 13.8 µM.

`Cc1cc(N[C@H]2CC[C@@H](N)CC2)nc(-n2nc(C)cc2C)n1`: in test [1], the EC50 is greater than 100 µM.

On to `COc1cc2nc(Nc3cc(C)nc(-n4nc(C)cc4C)n3)[nH]c2cc1OC`, for which the EC50 in test [1] is greater than 100 µM.

Take `Cc1cc(C)n(-c2nc(N)cc(Nc3ccc(F)c(Cl)c3)n2)n1`: in test [1], the EC50 stood at 6.59 µM.

For the compound `Cc1cc(N[C@H]2CC[C@@H]([N+](=O)[O-])CC2)nc(-n2nc(C)cc2C)n1`, the EC50 in test [1] is greater than 100 µM.

`Cc1cc(Nc2ccc(C(F)(F)F)c(Cl)c2)nc(-n2nc(C)cc2C)n1`: the EC50 in test [1] was found to be 3.27 µM.

The Emax is the greatest response seen or fitted, relative to the assay's reference. `Cc1cc(NC2CCCCC2)nc(-n2nc(C)cc2C)n1`: the 50% effective concentration (EC50) in test [1] stood at 7.48 µM. Also, the Emax in test [2] stood at 85.6%.

Regarding `Cc1cc(Nc2cc(F)ccc2F)nc(-n2nc(C)cc2C)n1`, the EC50 in test [1] was found to be 1.89 µM.

Regarding `Cc1cc(Nc2cc(C(=O)O)ccc2F)nc(-n2nc(C)cc2C)n1`, the EC50 in test [1] was greater than 30 µM.

Turning to `Cc1cc(Nc2cc(F)ccc2Cl)nc(-n2nc(C)cc2C)n1`, the EC50 in test [1] was 2.97 µM.

In the case of `Cc1cn(-c2nc(C)cc(Nc3cc(Cl)ccc3F)n2)cn1`, the EC50 in test [1] amounted to 4.51 µM.

In the case of `CO[C@H]1CC[C@@H](Nc2cc(C)nc(-n3nc(C)cc3C)n2)CC1`, the concentration for a half-maximal effect (EC50) in test [1] was determined as 49.7 µM. The Emax in test [2] was 94.6%.

In the case of `Cc1cc(N[C@@H](Cc2ccc(C#N)cc2)C(=O)O)nc(-n2nc(C)cc2C)n1`, the EC50 in test [1] was greater than 100 µM.

Regarding `Cc1cc(N[C@H]2CC[C@@H](O)CC2)nc(-n2nc(C)cc2C)n1`, in test [1], the EC50 is greater than 100 µM.

As to `Cc1cc(C)n(-c2cc(Nc3cccc(Cl)c3)nc(N)n2)n1`, in test [1], the half-maximal effective concentration (EC50) was greater than 100 µM.

Turning to `Cc1cc(C)n(-c2cc(Nc3ccc(Cl)cc3F)nc(N)n2)n1`, the EC50 in test [1] was greater than 100 µM.

A word on the inhibition: it is the drop in the measured response relative to a control, in per cent. Regarding `Cc1cc(Nc2cc(Cl)ccc2F)nc(-n2nc(C)cc2C)n1`, the outcome in test [3] was inactive. Moreover, the EC50 in test [1] stood at 0.64 µM; in test [6] it was 0.6 µM. The Emax in test [2] is 90%; in test [4], 0%; in test [5], 2.02%. Further, in the test on N1E-115, the inhibition was 50%.

Turning to `Cc1cc(C)n(-c2cc(Nc3cc(F)ccc3F)nc(N)n2)n1`, the EC50 in test [1] is greater than 100 µM.

For the compound `Cc1cc(C)n(-c2cc(Nc3ccc(C(F)(F)F)c(Cl)c3)nc(N)n2)n1`, the EC50 in test [1] is greater than 100 µM.

As to `Cc1cc(C)n(-c2cc(C)c(Nc3ccc(F)c(Cl)c3)nn2)n1`, the EC50 in test [1] is 4.32 µM.

As for `Cc1cc(Nc2ccc(F)c(Cl)c2)nc(-n2nc(C)cc2C)n1`, in test [3], the result was inactive. In addition, the EC50 in test [1] worked out at 0.99 µM; in test [7] it was 0.19 µM. The Emax stood at 90% in test [2], 0% in test [4] and 28.3% in test [5]. This compound also showed an inhibition with N1E-115 of 50%.

With `Cc1cc(Nc2ccc(Cl)cc2F)nc(-n2nc(C)cc2C)n1`, the concentration giving a half-maximal response (EC50) in test [1] came out at 1.99 µM.

`Cc1cc(N[C@@H](Cc2ccc(F)c(F)c2)C(=O)O)nc(-n2nc(C)cc2C)n1`: the EC50 in test [1] is greater than 100 µM.

Take `Cc1cc(Nc2ccc(S)cc2)nc(-n2nc(C)cc2C)n1`: the EC50 in test [1] is greater than 100 µM.

Consider `Cc1cc(N[C@H]2CC[C@@H](F)CC2)nc(-n2nc(C)cc2C)n1`, for which the EC50 in test [1] was greater than 100 µM.

With `Cc1cn(-c2nc(C)cc(Nc3ccc(F)c(Cl)c3)n2)cn1`, the EC50 in test [1] was determined as 38.8 µM.

As for `Cc1cc(NCCc2ccc([N+](=O)[O-])cc2)nc(-n2nc(C)cc2C)n1`, the EC50 in test [1] was greater than 100 µM.

Consider `Cc1cc(C)n(-c2cc(Nc3cc(Cl)ccc3F)nc(N)n2)n1`, for which, in test [1], the EC50 is greater than 100 µM.

`Cc1cc(Nc2cc(Cl)cc(C(F)(F)F)c2)nc(-n2nc(C)cc2C)n1`: the EC50 in test [1] is greater than 100 µM.

Consider `Cc1cc(Nc2ccc([N+](=O)[O-])cc2)nc(-n2nc(C)cc2C)n1`, for which the EC50 in test [1] was greater than 100 µM.

In the case of `Cc1cc(C)n(-c2cc(Nc3cc(F)ccc3Cl)nc(N)n2)n1`, the EC50 in test [1] was greater than 100 µM.
